In ChEMBL document CHEMBL1127020, “3-Quinolinecarboxamides. A series of novel orally-active antiherpetic agents” (1993):
In brackets after ≈: the same amount, converted by molar mass. Activity calls are given as the source filed them. The calls are words filed in the database; no cut-off is given here.

Key:
Human alphaherpesvirus 2 [1] = experiment: Minimum effective dose against herpes simplex virus-2 (HSV-2) by oral administration in female mice.; type: functional, organism-based
In short: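 Swiss female ICR mice (13–15 g) infected intravaginally with HSV-2 (Curtis) at a dose set for 80% mortality. Compound suspended in 1% gum tragacanth/2% Tween 80, given intragastrically at serial 2-fold doses, 20 mice per dose, 2 h before infection then twice daily for 5 d. Mortality followed 14 d; MED = lowest dose with survival differing from placebo (Mantel-Cox, Breslow).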

Human alphaherpesvirus 2 [2] = experiment: In vivo maximum tolerated dose against herpes simplex virus-2 (HSV-2) by oral administration in female mice; type: functional
Human alphaherpesvirus 2 [3] = experiment: In vitro maximum tolerated level against herpes simplex virus-2 (HSV-2) by plaque-reduction assay in vero cells; type: functional
Human alphaherpesvirus 2 [4] = experiment: (§1) In vitro minimum inhibitory concentration against herpes simplex virus-2 (HSV-2) by plaque-reduction assay in vero cells; type: functional
Human alphaherpesvirus 2 [5] = experiment: as §1; type: functional, organism-based
In short: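 Vero monolayers (2 days old, confluent; Hank's MEM + 5% inactivated FCS, 37 °C, 2% CO2) infected with ~80 PFU; after 1-h adsorption, overlay of M199/5% FCS with 1:150 human immune serum globulin plus serial 2-fold compound dilutions (1:200 from DMSO). 3 d incubation, glutaraldehyde fix, crystal violet stain, plaque count. MIC = lowest concentration giving 50% plaque reduction; mean of ≥2 experiments.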

SMILES | MED (Human alphaherpesvirus 2 [1]) | MTD (Human alphaherpesvirus 2 [2]) [mg/kg] | MTL (Human alphaherpesvirus 2 [3]) [µg/mL] | MIC (Human alphaherpesvirus 2 [4]) [µg/mL] | MIC (Human alphaherpesvirus 2 [5])
CCn1cc(C(N)=O)c(=O)c2ccc(-c3c(C)cncc3C)cc21 | inactive | 25 | 12.5 | 9.9 (≈ 30.8 µM) | –
CCn1cc(C(N)=O)c(=O)c2ccc(Cl)cc21 | – | – | >100 | – | inactive
CCn1cc(C2=NCCO2)c(=O)c2ccc(-c3ccncc3)cc21 | – | – | 12.5 | – | inactive
CCCCn1cc(C(N)=O)c(=O)c2ccc(-c3ccncc3)cc21 | inactive | 50 | 6.25 | 5.2 (≈ 16.2 µM) | –
NC(=O)c1cn(-c2ccc(F)cc2)c2cc(-c3ccccc3)ccc2c1=O | inactive | >200 | 12.5 | 0.82 (≈ 2.29 µM) | –
Cn1cc(C(N)=O)c(=O)c2ccc(-c3ccncc3)cc21 | inactive | 25 | >25 | 4.6 (≈ 16.5 µM) | –
NC(=O)c1c(O)c2ccc(-c3ccncc3)cc2n2c1nc1ccccc12 | – | – | 0.4 | – | –
COc1ccc(-n2cc(C(N)=O)c(=O)c3ccc(-c4ccncc4)cc32)cc1 | inactive | 50 | >25 | 1.3 (≈ 3.5 µM) | –
CCn1c(N)c(C(N)=O)c(=O)c2ccc(-c3ccncc3)cc21 | – | >100 | >12.5 | 9 (≈ 29.2 µM) | –
CCn1cc(C(=O)NCCO)c(=O)c2ccc(-c3ccncc3)cc21 | – | – | 25 | – | inactive
CCC(=O)c1c(O)c2ccc(-c3ccncc3)cc2n(-c2ccc(F)cc2)c1=O | – | – | – | > 100 | –
CCCn1cc(C(N)=O)c(=O)c2ccc(-c3ccncc3)cc21 | – | – | 6.25 | – | inactive
CCn1cc(C(N)=O)c(=O)c2ccc(-n3ccnc3)cc21 | – | – | 50 | – | inactive
CCn1cc(C(N)=O)c(=O)c2ccc(-c3cccnc3)cc21 | inactive | 100 | 50 | 12 (≈ 40.9 µM) | –
NC(=O)c1cn(C2CC2)c2cc(-c3ccncc3)ccc2c1=O | inactive | 25 | 25 | 4 (≈ 13.1 µM) | –
CCn1c(C)c(C(N)=O)c(=O)c2ccc(-c3ccncc3)cc21 | – | – | 50 | – | inactive
NC(=O)c1cn(-c2ccc(F)cc2)c2cc(Cl)ccc2c1=O | – | – | >12.5 | – | inactive
CCn1cc(C(N)=O)c(=O)c2ccc(I)cc21 | – | – | >100 | – | inactive
CCn1cc(C(N)=O)c(=O)c2ccc(N3CCN(C)CC3)cc21 | – | – | 50 | – | inactive
Cc1ccc(-n2cc(C(N)=O)c(=O)c3ccc(-c4ccncc4)cc32)cc1C | inactive | >200 | >100 | 1 (≈ 2.71 µM) | –
CCn1cc(C(N)=O)c(=O)c2ccc(-c3ccc(N)cc3)cc21 | – | – | 6.25 | – | inactive
CCn1cc(C(=O)O)c(=O)c2ccc(-c3ccncc3)cc21 [ROSOXACIN] | – | – | >200 | – | inactive
NC(=O)c1cn(CCO)c2cc(-c3ccncc3)ccc2c1=O | – | – | 50 | – | inactive
CC(C)(C)c1ccc(-n2cc(C(N)=O)c(=O)c3ccc(-c4ccncc4)cc32)cc1 | – | – | >25 | – | inactive
NC(=O)c1cn(-c2ccc(F)cc2)c2cc(Br)ccc2c1=O | – | – | 6.25 | – | inactive
CCCCCn1cc(C(N)=O)c(=O)c2ccc(-c3ccncc3)cc21 | inactive | 50 | 6.25 | 4.8 (≈ 14.3 µM) | –

SMILES | MED (Human alphaherpesvirus 2 [1]) | MTD (Human alphaherpesvirus 2 [2]) [mg/kg] | MTL (Human alphaherpesvirus 2 [3]) [µg/mL] | MIC (Human alphaherpesvirus 2 [4]) [µg/mL] | MIC (Human alphaherpesvirus 2 [5])
Cc1ccc(-n2cc(C(N)=O)c(=O)c3ccc(-c4ccncc4)cc32)cc1 | inactive | 50 | >25 | 0.63 (≈ 1.77 µM) | –
C=CCn1cc(C(N)=O)c(=O)c2ccc(-c3ccncc3)cc21 | inactive | <50 | 6.25 | 2.9 (≈ 9.5 µM) | –
CCn1cc(C(N)=O)c(=O)c2ccc(-c3cc(C)no3)cc21 | inactive | >200 | >100 | 12 (≈ 40.4 µM) | –
CCn1cc(C(N)=O)c(=O)c2ccc(-c3ccccc3)cc21 | – | – | 50 | – | inactive
NC(=O)c1cnc2cc(-c3ccncc3)ccc2c1O | – | – | 12.5 | – | inactive
CCn1cc(C(N)=O)c(=O)c2ccc(-c3ccccn3)cc21 | inactive | 100 | 25 | 14 (≈ 47.7 µM) | –
Cc1cc(-c2ccc3c(=O)c(C(N)=O)cn(-c4ccc(F)cc4)c3c2)sn1 | inactive | >100 | >100 | 0.25 (≈ 0.659 µM) | –
CCn1cc(C(N)=O)c(=O)c2ccc(-c3ccno3)cc21 | inactive | >200 | 12.5 | 5 (≈ 17.6 µM) | –
Cc1cc(-c2ccc3c(=O)c(C(N)=O)cn(-c4ccc(F)cc4)c3c2)on1 | inactive | >200 | >100 | 0.26 (≈ 0.716 µM) | –
NC(=O)c1cn(Cc2ccc(Cl)c(Cl)c2)c2cc(-c3ccncc3)ccc2c1=O | inactive | >100 | >100 | 1.7 (≈ 4.01 µM) | –
CCn1cc(C(N)=O)c(=O)c2ccc(F)cc21 | – | – | 50 | – | inactive
CCn1cc(C2=NCCN2)c(=O)c2ccc(-c3ccncc3)cc21 | – | – | >100 | – | inactive
NC(=O)c1c(O)c2ccc(-c3ccncc3)cc2n(-c2ccc(F)cc2)c1=O | – | – | >100 | 11 (≈ 29.3 µM) | –
CCn1cc(C(N)=O)c(=O)c2ccccc21 | – | – | 50 | – | inactive
Oc1nc2c(O)c3ccc(-c4ccncc4)cc3n(-c3ccc(F)cc3)c-2n1 | – | – | >100 | – | –
CCn1cc(C(=O)NOC)c(=O)c2ccc(-c3ccncc3)cc21 | – | – | 25 | – | inactive
CCn1cc(C(=O)NCCN(C)C)c(=O)c2ccc(-c3ccncc3)cc21 | – | – | >100 | – | inactive
CCn1cc(C(=O)N(C)C)c(=O)c2ccc(-c3ccncc3)cc21 | – | – | >100 | – | inactive
CCn1cc(C#N)c(=O)c2ccc(-c3ccncc3)cc21 | – | – | 100 | – | inactive
NC(=O)c1cn(-c2ccc(C(F)(F)F)cc2)c2cc(-c3ccncc3)ccc2c1=O | inactive | 50 | >100 | 1 (≈ 2.44 µM) | –
CCn1cc(C(N)=O)c(=O)c2ccc(-c3cnc(C)s3)cc21 | – | – | >100 | – | inactive
CCn1cc(C(=O)NCCN)c(=O)c2ccc(-c3ccncc3)cc21 | – | – | >100 | – | inactive
CCn1cc(C(N)=O)c(=O)c2ccc(-c3ccc([N+](=O)[O-])cc3)cc21 | – | – | >100 | – | inactive
NC(=O)c1csc2cc(-c3ccncc3)ccc2c1=O | – | – | >100 | – | inactive
NC(=O)c1cn(-c2ccc(F)cc2F)c2cc(-c3ccncc3)ccc2c1=O | inactive | <25 | 3.1 | 2.2 (≈ 5.83 µM) | –
